In ChEMBL document CHEMBL3286393 (J Med Chem, 2014):
Active and inactive are the calls of the source. No cut-off for these calls is given here.

Experiments:
Mus musculus [1] = experiment: Antiinflammatory activity in zymosan-induced peritonitis CD1 mouse model assessed as suppression of MPO activity at 1 mg/kg, ip administered 30 mins before challenge measured 4 hrs post zymosan challenge relative to control; format: functional; conditions: route intraperitoneal
Method in brief: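 In male CD-1 mice (n = 5−11 per group), dose was given ip in 2% DMSO/saline 30 min before ip zymosan (2 mg/mL, 0.5 mL). Lavage 4 h later. Pelleted exudate cells disrupted; supernatant mixed with 0.167 mg/mL o-dianisidine and 0.0005% H2O2 in PBS, read kinetically by absorbance. U/mL from human neutrophil MPO calibration; % inhibition vs vehicle.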

Mus musculus [2] = experiment: Antiinflammatory activity in zymosan-induced peritonitis CD1 mouse model assessed as suppression of neutrophil infiltration at 1 mg/kg, ip administered 30 mins before challenge measured 4 hrs post zymosan challenge relative to control; format: functional; conditions: route intraperitoneal
Method in brief: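 Zymosan peritonitis in male CD-1 mice (n = 5−11): ip dose in 2% DMSO/saline 30 min before ip zymosan. Peritoneal lavage with 3 mL cold PBS at 4 h. Exudate cells counted by light microscopy in a Burker chamber after trypan blue staining; % inhibition vs vehicle.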

Mus musculus [3] = experiment: Antiinflammatory activity in zymosan-induced peritonitis CD1 mouse model assessed as suppression of LTB4 level at 1 mg/kg, ip administered 30 mins before challenge measured 4 hrs post zymosan challenge relative to control v
Prostaglandin E synthase = target: T1, Prostaglandin E synthase (Homo sapiens, UniProt O14684); experiment: Inhibition of mPGES1-mediated PGE2 production in microsomes of IL-1beta stimulated human A549 cells preincubated for 15 mins by RP-HPLC analysis; format: cell-based
T1 sequence (O14684 whole entry): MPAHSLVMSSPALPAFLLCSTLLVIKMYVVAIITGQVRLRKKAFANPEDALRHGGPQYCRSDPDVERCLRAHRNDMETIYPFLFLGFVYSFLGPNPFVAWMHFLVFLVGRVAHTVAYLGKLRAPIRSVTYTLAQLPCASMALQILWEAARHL
Method in brief: (§1)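 mPGES-1 source: microsomes of A549 cells treated 48 h with IL-1β 2 ng/mL, at 25−50 μg protein/mL in 0.1 M potassium phosphate pH 7.4 with 2.5 mM glutathione. Compound preincubation 15 min at 4 °C; PGH2 (20 μM final) for 1 min; FeCl2/citric acid stop with 11β-PGE2 internal standard. PGE2 by RP-HPLC.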

[4] = target: T2, Prostaglandin E synthase (Homo sapiens) (UniProt O14684); experiment: Inhibition of mPGES1-mediated PGE2 formation in LPS-stimulated human monocytes preincubated for 15 mins before arachidonic acid substrate addition measured after 30 mins by UPLC-MS/MS analysis; format: cell-based
T2 sequence (whole entry): T1 sequence (O14684 whole entry)
Method in brief: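 Fresh human monocytes (adherence-isolated, >85% CD14+; 5 × 10⁶/well) primed with LPS 1 μg/mL for 24 h. Washed, 15 min preincubation, then 2.5 μM A23187 plus 20 μM arachidonic acid for 30 min. Eicosanoids extracted and measured by UPLC-MS/MS, normalized to PGB1 as relative intensities. Two to three independent experiments.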

[5] = target: T2, Prostaglandin E synthase (Homo sapiens); experiment: Inhibition of mPGES1-mediated PGE2 production in microsomes of IL-1beta stimulated human A549 cells assessed as residual activity preincubated at 10 uM for 15 mins by RP-HPLC analysis relative to control; format: cell-based; method in brief: as §1
[6] = target: T3, Polyunsaturated fatty acid 5-lipoxygenase (Homo sapiens, UniProt P09917); experiment: Inhibition of human recombinant 5-LO expressed in Escherichia coli Bl21 (DE3) using arachidonic acid as substrate preincubated for 10 mins measured after 10 mins by RP-HPLC analysis
T3 sequence (P09917 whole entry): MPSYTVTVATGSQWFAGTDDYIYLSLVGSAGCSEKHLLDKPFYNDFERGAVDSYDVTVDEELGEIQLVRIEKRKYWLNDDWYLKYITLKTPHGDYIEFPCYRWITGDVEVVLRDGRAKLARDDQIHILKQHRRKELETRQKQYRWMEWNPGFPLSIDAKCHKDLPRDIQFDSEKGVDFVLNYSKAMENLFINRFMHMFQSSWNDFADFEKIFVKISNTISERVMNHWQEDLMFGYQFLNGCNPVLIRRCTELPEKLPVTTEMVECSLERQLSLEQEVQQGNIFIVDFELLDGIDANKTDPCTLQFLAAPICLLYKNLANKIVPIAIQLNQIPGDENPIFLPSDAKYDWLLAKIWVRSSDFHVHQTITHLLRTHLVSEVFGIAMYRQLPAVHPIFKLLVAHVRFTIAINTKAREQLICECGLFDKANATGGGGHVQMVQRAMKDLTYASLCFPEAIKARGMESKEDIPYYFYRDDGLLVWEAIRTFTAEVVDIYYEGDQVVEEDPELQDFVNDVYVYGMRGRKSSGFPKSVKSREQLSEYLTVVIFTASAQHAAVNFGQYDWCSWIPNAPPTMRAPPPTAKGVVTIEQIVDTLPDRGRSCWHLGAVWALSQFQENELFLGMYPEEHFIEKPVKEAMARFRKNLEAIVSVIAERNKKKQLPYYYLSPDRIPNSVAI
Method in brief: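 5-LO expressed from pT3-5LO in E. coli BL21(DE3), semi-purified on ATP-agarose, diluted in PBS with 1 mM EDTA and 1 mM ATP. Preincubated with compound 10 min at 4 °C, then 30 s at 37 °C. Started with 2 mM CaCl2 plus 20 μM arachidonic acid; 10 min at 37 °C; ice-cold methanol stop. Three to four experiments.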

[7] = target: T3, Polyunsaturated fatty acid 5-lipoxygenase; experiment: Inhibition of 5-LO in human neutrophils using arachidonic acid as substrate preincubated for 15 mins measured after 10 mins by HPLC analysis
Method in brief: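 Fresh human neutrophils, 1 × 10⁷/mL in PBS pH 7.4 with 1 mM CaCl2 and 1 mg/mL glucose, preincubated 15 min at 37 °C. LTB4, its all-trans isomers and 5-H(P)ETE by HPLC.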

[8] = test system: Radical scavenging activity; experiment: Antioxidant activity assessed as DPPH free radical scavenging activity at 10 uM after 30 mins […] by spectrophotometric analysis; format: functional
[9] = Aqueous stability of the compound in at 2 uM in 10 mM aqueous ammonium bicarbonate at pH 7.9 assessed as formation of trans-6-(4'-hydroxy-3'-methoxyphenyl)-2,4-dioxo-5-hexenal measured as residual amount of compound by reversed phase liquid chromatography-coupled mass spectrometry; format: physicochemical; conditions: buffer, pH 7.9, 2 µM
Method in brief: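 Compounds at 2 μM in 10 mM aqueous ammonium bicarbonate pH 7.9, incubated 30 min at 37 °C. Analysed by UPLC-MS on a C18 column, gradient acetonitrile/water with 0.07% formic acid, at 0.7 mL/min. Residual amount given as % of control; three to four independent experiments.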

[10] = target: T4, Prostaglandin G/H synthase 1 (Homo sapiens, UniProt P23219); experiment: Inhibition of COX1-mediated PGE2 production in human platelets assessed as residual activity by measuring formation of 12-HHT from arachidonic acid preincubated at 10 uM for 5 mins measured after 5 mins by RP-HPLC analysis relative to control
Method in brief: (§2)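 Washed human platelets, 10⁸/mL in PBS pH 7.4 with 1 mM CaCl2: 5 min compound preincubation at room temperature, then 1 min at 37 °C. Arachidonic acid 5 μM added; 5 min at 37 °C. 12-HHT extracted and measured by RP-HPLC.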

[11] = target: T5, Prostaglandin G/H synthase 1 (Ovis aries) (UniProt P05979); experiment: Inhibition of purified ovine COX-1 assessed as residual activity by measuring formation of 12-HHT from arachidonic acid preincubated at 10 uM for 5 mins before substrate addition measured after 5 mins by HPLC analysis relative to control
T5 sequence (whole entry): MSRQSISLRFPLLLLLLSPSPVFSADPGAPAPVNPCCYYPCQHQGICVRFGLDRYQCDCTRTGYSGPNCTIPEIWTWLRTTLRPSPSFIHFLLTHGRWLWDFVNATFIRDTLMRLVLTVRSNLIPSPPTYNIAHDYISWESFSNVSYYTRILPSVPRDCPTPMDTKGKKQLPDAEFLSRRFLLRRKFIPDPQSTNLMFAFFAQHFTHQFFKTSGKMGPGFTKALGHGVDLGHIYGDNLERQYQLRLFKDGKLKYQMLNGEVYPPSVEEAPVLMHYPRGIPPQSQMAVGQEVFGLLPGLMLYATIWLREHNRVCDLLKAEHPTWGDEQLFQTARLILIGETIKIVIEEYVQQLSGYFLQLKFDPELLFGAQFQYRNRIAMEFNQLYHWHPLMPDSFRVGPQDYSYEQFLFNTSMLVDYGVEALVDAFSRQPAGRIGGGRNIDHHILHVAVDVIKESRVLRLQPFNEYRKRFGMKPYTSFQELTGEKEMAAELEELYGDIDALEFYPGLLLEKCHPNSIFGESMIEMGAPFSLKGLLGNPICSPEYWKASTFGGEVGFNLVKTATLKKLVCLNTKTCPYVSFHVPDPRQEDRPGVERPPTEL
Method in brief: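 Purified ovine COX-1 (50 units) in 100 mM Tris pH 8 with 5 mM glutathione, 5 μM hemoglobin and 100 μM EDTA. Preincubated 5 min at 4 °C then 1 min at 37 °C. 5 μM arachidonic acid added; 12-HHT extracted after 5 min and measured by HPLC. Residual activity at 10 μM, three independent experiments.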

[12] = target: T6, Polyunsaturated fatty acid lipoxygenase ALOX12 (Homo sapiens) (UniProt P18054); experiment: Inhibition of 12-LO in human neutrophils assessed as residual activity relative to control; conditions: values are per cent of control
T6 sequence (whole entry): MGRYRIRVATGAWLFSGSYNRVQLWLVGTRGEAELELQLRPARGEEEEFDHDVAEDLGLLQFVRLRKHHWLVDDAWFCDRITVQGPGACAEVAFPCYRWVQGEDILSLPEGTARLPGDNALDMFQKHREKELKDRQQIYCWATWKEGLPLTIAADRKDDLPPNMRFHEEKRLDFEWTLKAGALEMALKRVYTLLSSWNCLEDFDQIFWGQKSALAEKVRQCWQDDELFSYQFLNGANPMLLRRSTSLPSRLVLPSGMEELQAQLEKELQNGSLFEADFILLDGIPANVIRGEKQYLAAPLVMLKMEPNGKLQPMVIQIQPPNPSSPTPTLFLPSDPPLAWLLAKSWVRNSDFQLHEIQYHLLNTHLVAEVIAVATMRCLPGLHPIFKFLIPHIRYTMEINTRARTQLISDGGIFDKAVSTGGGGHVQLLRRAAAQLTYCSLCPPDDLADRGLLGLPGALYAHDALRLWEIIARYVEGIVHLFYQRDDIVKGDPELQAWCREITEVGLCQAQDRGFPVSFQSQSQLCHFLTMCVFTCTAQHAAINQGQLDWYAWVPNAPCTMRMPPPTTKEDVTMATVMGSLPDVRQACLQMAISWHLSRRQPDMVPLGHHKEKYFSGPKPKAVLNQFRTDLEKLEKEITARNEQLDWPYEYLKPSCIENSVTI

LNCaP = experiment: Cytotoxicity against human LNCAP cells assessed as cell viability after 24 hrs by MTT assay; format: cell-based
Method in brief: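 LNCaP seeded at 10⁴ cells/well and exposed 24 h. MTT added, then 4 h at 37 °C, 5% CO2, dark. Medium removed and formazan dissolved in DMSO; absorbance at 570 nm.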

PBMC = experiment: Cytotoxicity against human PBMCs assessed as cell viability after 24 hrs by MTT assay; format: cell-based
Method in brief: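 Human PBMC (2 × 10⁵/well), 24 h exposure. MTT then 4 h at 37 °C in darkness. Formazan solubilized with 10% SDS in 20 mM HCl; absorbance 550 nm. Viability relative to untreated cells; IC50 derived.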

[13] = target: T4, Prostaglandin G/H synthase 1; experiment: Inhibition of COX1-mediated […] in human platelets assessed as residual activity by measuring formation of 12-HHT from arachidonic acid preincubated at 10 uM for 5 mins measured after 5 mins by RP-HPLC analysis relative to control; values are per cent of control
[14] = target: T4, Prostaglandin G/H synthase 1; experiment: Inhibition of COX1-mediated PGE2 production in human platelets assessed as formation of 12-HHT using arachidonic acid as substrate preincubated for 5 mins measured after 5 mins by RP-HPLC analysis; method in brief: as §2
[15] = target: T5, Prostaglandin G/H synthase 1 (Ovis aries); experiment: Inhibition of purified ovine COX-1 assessed as residual activity by measuring formation of 12-HHT from arachidonic acid preincubated at 10 uM for 5 mins before substrate addition measured after 5 mins by HPLC analysis relative to control; values are per cent of control

T4 sequence (P23219 whole entry): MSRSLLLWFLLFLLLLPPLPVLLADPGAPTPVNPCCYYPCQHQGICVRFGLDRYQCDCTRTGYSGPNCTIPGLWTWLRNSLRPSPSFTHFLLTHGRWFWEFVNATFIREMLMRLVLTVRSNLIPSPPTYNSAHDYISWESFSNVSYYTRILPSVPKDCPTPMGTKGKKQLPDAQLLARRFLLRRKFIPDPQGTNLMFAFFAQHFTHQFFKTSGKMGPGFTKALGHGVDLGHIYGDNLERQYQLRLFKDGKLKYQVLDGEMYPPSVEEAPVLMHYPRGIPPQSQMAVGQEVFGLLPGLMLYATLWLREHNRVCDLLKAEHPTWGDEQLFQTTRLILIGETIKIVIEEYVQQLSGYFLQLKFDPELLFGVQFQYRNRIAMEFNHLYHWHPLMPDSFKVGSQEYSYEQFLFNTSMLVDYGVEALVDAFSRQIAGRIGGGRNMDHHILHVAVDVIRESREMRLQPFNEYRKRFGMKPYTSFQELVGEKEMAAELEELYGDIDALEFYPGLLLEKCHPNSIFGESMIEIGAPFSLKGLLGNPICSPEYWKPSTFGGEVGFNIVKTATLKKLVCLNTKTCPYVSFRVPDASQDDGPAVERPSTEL

SMILES	IC50 [6] [µM]	IC50 [7] [µM]	Activity [8] [%]	Stability [9]	inhibition [11]	residual activity [12] [%]	IC50 (LNCaP) [µM]	IC50 (PBMC) [µM]	other results
CC(C)c1ccc2c(c1)c(SC(C)(C)C)c(CC(C)(C)C(=O)O)n2Cc1ccc(Cl)cc1	–	–	–	–	–	–	–	–	inhibition in vivo at 1 mg/kg (Mus musculus [1]): 41%; inhibition in vivo at 1 mg/kg (Mus musculus [2]): 41%; inhibition in vivo at 1 mg/kg (Mus musculus [3]): 63%
Clc1ccccc1-c1nc2c3ccccc3c3ccccc3c2[nH]1	–	–	–	–	–	–	–	–	IC50 (Prostaglandin E synthase; read-out: IC50): 0.02 µM; inhibition [4]: Active
COc1cc(/C=C/C(=O)CC(=O)/C=C/c2cc(CCC(C)C)c(O)c(OC)c2)cc(CCC(C)C)c1O	2.8	80.2	64.3	Unstable	inactive	75.7	–	–	Activity [5]: 71.7%; inhibition [10]: inactive
O=C1O[C@H]([C@@H](O)CO)C(O)=C1O	–	–	20.4	–	–	–	–	–	–
COc1cc(/C=C/C(=O)/C=C/c2cc(F)c(O)c(OC)c2)cc(F)c1O	0.6	8.1	80.5	Unstable	inactive	67.7	25.1	> 50	Activity [5]: 58.8%; residual activity [13]: 65.2%
COc1cc(/C=C/C(=O)CC(=O)/C=C/c2cc(F)c(O)c(OC)c2)cc(F)c1O	0.4	10	61.4	Unstable	inactive	69.7	> 50	> 50	IC50 (Prostaglandin E synthase; read-out: IC50): 8.7 µM; IC50 [14]: 7.5 µM
COc1ccc2c(c1)c(CC(=O)O)c(C)n2C(=O)c1ccc(Cl)cc1	–	–	–	–	–	–	–	–	residual activity [15]: 25%
COc1cc(CCC(=O)CC(=O)CCc2cc(CCC(C)C)c(O)c(OC)c2)cc(CCC(C)C)c1O	0.4	2.9	71.9	87.4%	–	76.4	> 50	> 50	IC50 (Prostaglandin E synthase; a549): Not Active; inhibition [10]: inactive; residual activity [15]: 82.7%
